Measurements: ChEMBL document CHEMBL2163344, “Immunomodulatory properties of novel nucleotide oligomerization domain 2 (nod2) agonistic desmuramyldipeptides” (J Med Chem, 2012)
Activity calls are given as the source filed them. No cut-off for these calls is given here.

Experiments:
Format in all cases: functional, cell-based
PBMC [1] = experiment: Immunomodulatory activity in human PBMCs assessed as increase in PMA/ionomycin-induced IL8 release at 20 uM incubated for 18 hrs by multiplexed cytokine assay
[2] = biological target: T1, Nucleotide-binding oligomerization domain-containing protein 1 (Homo sapiens) (UniProt Q9Y239); experiment: Agonist activity at human NOD1 expressed in Ramos blue cells assessed as stimulation of NF-kB/AP-1 activity at 20 uM incubated for 18 hrs using quanti blue assay based SEAP reporter gene assay
T1 sequence (whole entry): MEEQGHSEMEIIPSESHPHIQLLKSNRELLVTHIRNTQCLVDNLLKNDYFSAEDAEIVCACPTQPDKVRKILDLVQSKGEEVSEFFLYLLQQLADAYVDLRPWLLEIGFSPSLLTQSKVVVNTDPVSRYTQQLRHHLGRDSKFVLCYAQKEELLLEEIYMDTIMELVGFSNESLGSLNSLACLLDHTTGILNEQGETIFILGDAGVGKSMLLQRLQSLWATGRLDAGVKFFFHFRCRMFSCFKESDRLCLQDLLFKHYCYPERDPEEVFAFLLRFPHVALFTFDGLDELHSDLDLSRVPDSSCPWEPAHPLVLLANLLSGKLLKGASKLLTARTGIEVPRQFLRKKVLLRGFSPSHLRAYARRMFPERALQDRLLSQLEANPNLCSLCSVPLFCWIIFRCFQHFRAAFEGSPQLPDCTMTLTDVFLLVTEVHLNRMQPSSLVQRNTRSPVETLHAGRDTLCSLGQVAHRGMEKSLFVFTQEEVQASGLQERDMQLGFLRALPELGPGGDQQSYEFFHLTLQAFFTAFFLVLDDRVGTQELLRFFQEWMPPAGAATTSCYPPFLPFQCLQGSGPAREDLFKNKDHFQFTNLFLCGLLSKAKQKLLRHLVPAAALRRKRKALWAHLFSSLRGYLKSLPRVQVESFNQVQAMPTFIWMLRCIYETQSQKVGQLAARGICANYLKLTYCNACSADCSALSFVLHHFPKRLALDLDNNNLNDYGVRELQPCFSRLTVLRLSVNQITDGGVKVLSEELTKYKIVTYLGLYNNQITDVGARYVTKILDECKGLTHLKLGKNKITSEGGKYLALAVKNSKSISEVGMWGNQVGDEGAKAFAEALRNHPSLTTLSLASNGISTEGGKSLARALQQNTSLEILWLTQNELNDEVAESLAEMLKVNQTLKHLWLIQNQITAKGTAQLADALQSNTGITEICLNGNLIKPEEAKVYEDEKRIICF
Outline: (§1)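 Ramos-Blue control cells (TLR3/7/9 and Nod1, no Nod2; stable NF-κB/AP-1-inducible SEAP reporter) at 1 × 10^6 cells/mL, exposed 18 h to 20 μM compound. SEAP in supernatant read with QUANTI-Blue reagent (3 h, 37 °C), absorbance 640 nm; activity compared with untreated cells.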

PBMC [3] = experiment: Immunomodulatory activity in human PBMCs assessed as increase in PMA/ionomycin-induced IL-12p70 release at 20 uM incubated for 18 hrs by multiplexed cytokine assay
Outline: (§2)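 Ficoll-isolated human PBMC, 1 × 10^6 cells per well, treated with 20 μM compound (DMSO ≤0.1%) plus PMA 3.33 ng/mL and ionomycin 500 nM for 18 h at 37 °C, 5% CO2. Cell-free supernatant cytokines measured by CBA human inflammatory kit on a flow cytometer against recombinant standards. Reported as % of PMA/ionomycin-only release; duplicates, three experiments, three donors.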

[4] = biological target: T2, Toll-like receptor 7 (Homo sapiens) (UniProt Q9NYK1); experiment: Agonist activity at human TLR7 expressed in Ramos blue cells assessed as stimulation of NF-kB/AP-1 activity at 20 uM incubated for 18 hrs using quanti blue assay based SEAP reporter gene assay; outline: as §1
T2 sequence (whole entry): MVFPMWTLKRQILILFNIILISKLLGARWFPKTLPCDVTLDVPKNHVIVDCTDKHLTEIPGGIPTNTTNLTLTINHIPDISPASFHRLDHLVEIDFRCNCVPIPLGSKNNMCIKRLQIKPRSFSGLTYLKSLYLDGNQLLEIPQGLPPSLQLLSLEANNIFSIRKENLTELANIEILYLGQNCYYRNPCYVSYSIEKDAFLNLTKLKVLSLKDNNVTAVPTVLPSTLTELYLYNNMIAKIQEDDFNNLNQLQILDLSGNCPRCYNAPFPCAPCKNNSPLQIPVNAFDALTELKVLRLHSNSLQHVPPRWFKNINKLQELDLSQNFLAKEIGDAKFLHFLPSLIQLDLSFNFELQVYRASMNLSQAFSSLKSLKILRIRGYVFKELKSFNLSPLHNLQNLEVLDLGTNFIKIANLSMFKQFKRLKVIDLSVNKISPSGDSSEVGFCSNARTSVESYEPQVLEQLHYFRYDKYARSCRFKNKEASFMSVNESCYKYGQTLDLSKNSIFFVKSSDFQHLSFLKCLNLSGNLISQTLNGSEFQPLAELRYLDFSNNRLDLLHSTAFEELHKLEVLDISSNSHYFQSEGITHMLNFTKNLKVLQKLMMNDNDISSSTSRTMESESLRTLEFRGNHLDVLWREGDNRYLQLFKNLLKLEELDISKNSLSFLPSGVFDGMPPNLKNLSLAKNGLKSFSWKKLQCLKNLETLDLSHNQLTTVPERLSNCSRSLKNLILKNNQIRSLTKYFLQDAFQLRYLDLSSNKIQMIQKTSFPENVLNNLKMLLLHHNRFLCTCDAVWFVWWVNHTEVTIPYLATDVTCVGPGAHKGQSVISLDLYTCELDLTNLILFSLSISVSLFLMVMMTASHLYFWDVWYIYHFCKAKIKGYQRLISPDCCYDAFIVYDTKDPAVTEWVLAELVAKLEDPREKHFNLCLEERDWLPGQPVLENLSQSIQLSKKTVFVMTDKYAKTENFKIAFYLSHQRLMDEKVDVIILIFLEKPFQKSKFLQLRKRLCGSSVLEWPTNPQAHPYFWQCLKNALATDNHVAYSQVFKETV

PBMC [5] = experiment: Immunomodulatory activity in human PBMCs assessed as increase in PMA/ionomycin-induced TNFalpha release at 20 uM incubated for 18 hrs by multiplexed cytokine assay; outline: as §2
PBMC [6] = experiment: Immunomodulatory activity in human PBMCs assessed as increase in PMA/ionomycin-induced TNFalpha release at 20 uM by multiplexed cytokine assay; details: TDE = time-dependent effect; outline: as §2
PBMC [7] = experiment: Immunomodulatory activity in human PBMCs assessed as increase in PMA/ionomycin-induced IL8 release at 0.2 to 200 uM incubated for 18 hrs by multiplexed cytokine assay
Outline: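 Human PBMC stimulated with PMA 3.33 ng/mL and ionomycin 500 nM plus compound at 0.2, 2, 20 or 200 μM for 18 h. Supernatant cytokines quantified by cytometric bead array. Compared with PMA/ionomycin-only cells; two independent experiments in duplicate, two donors, mean ± SD.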

PBMC [8] = experiment: Immunomodulatory activity in human PBMCs assessed as increase in PMA/ionomycin-induced IL-12p70 release at 20 uM by multiplexed cytokine assay; details: TDE = time-dependent effect; outline: as §2
PBMC [9] = experiment: Immunomodulatory activity in human PBMCs assessed as increase in PMA/ionomycin-induced TNFalpha release incubated for 18 hrs by multiplexed cytokine assay; outline: as §2

| SMILES | Activity [2] | Activity [4] | Activity (PBMC [1]) | Activity (PBMC [3]) | Activity (PBMC [5]) | Activity (PBMC [6]) | Activity (PBMC [7]) | Activity (PBMC [8]) | Activity (PBMC [9]) |
| --- | --- | --- | --- | --- | --- | --- | --- | --- | --- |
| CCOC(=O)CC[C@@H](NC(=O)[C@H](C)NC(=O)CNC(=O)c1cc2ccccc2[nH]1)C(=O)OCC | inactive | inactive | inactive | Active | Active | tde | inactive | tde | Dose-dependent effect |
| CCOC(=O)CC[C@@H](NC(=O)[C@H](C)NC(=O)CNC(=O)c1cc2ccccc2[nH]1)C(N)=O | inactive | inactive | inactive | inactive | inactive | – | – | – | – |
| CCCCOC(=O)[C@@H](CCC(N)=O)NC(=O)[C@H](C)NC(=O)[C@@H](C)O[C@H]1[C@H](O)[C@@H](CO)OC(O)[C@@H]1NC(C)=O (some centres not stated) [MURABUTIDE] | inactive | inactive | inactive | Active | Active | tde | inactive | tde | Dose-dependent effect |

More lines, main results first:

| Activity [2] | Activity [4] | SMILES | Activity (PBMC [1]) | Activity (PBMC [3]) | Activity (PBMC [5]) | Activity (PBMC [6]) | Activity (PBMC [7]) | Activity (PBMC [8]) | Activity (PBMC [9]) |
| --- | --- | --- | --- | --- | --- | --- | --- | --- | --- |
| inactive | inactive | CCOC(=O)CC[C@@H](NC(=O)[C@H](C)NC(=O)COCCN1C(=O)c2ccccc2S1(=O)=O)C(=O)OCC | inactive | inactive | inactive | – | – | – | – |
| inactive | inactive | CCOC(=O)CC[C@@H](NC(=O)[C@H](C)NC(=O)COCCN1C(=O)c2ccccc2S1(=O)=O)C(N)=O | inactive | inactive | inactive | – | – | – | – |
| inactive | inactive | CCOC(=O)CC[C@@H](NC(=O)[C@H](C)NC(=O)CCCCN1C(=O)c2ccccc2S1(=O)=O)C(=O)OCC | inactive | inactive | inactive | – | – | – | – |
| inactive | inactive | CCOC(=O)CC[C@@H](NC(=O)[C@H](C)NC(=O)C1=C2c3ccccc3S(=O)(=O)N2CCC1)C(=O)OCC | inactive | Active | – | – | – | – | – |
| inactive | inactive | CCOC(=O)CC[C@@H](NC(=O)[C@H](C)NC(=O)CCCCN1C(=O)c2ccccc2S1(=O)=O)C(N)=O | inactive | inactive | inactive | – | – | – | – |
